Laboratory results taken from ChEMBL document CHEMBL1629690, “Development of hexadecyloxypropyl tenofovir (CMX157) for treatment of infection caused by wild-type and nucleoside/nucleotide-resistant HIV” (Antimicrob Agents Chemother, 2010).

How the values were obtained:
[1] = test system: Human immunodeficiency virus 1; test: Antiviral activity against HIV1 7303-3 harboring reverse transcriptase 41L/44D/67N/69D/118I/210W/215Y mutant gene infected in human PBMC by ELISA; type: functional, organism-based; conditions: Human immunodeficiency virus 1, 7303-3
Summary of the method: (§1)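 Fresh PBMCs pooled from at least two HIV- and HBV-seronegative donors, stimulated with PHA 4 μg/ml for 48–72 h and kept in rhIL-2 20 U/ml. Seeded at 5 × 10^4 cells/well and infected with RT-mutant HIV-1 clones at MOI ~0.1. Nine compound concentrations, triplicate wells, 7-day incubation. EC50 reported as mean ± SD of one to three independent experiments.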

[2] = test system: Human immunodeficiency virus 1; test: Antiviral activity against HIV1 isolate 153 harboring reverse transcriptase L74V mutant gene by phenosense assay relative to wild type; type: functional
Summary of the method: (§2)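 Recombinant-virus PhenoSense HIV assay run on a panel of 30 NRTI-resistant HIV-1 mutants and two wild-type viruses. Each virus is tested across increasing drug concentrations to give an inhibition curve and EC50. Fold change is the test recombinant EC50 divided by the EC50 of the drug-sensitive wild-type reference virus.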

[3] = test system: Human immunodeficiency virus 1; test: Antiviral activity against HIV1 isolate 070 harboring reverse transcriptase 65R/S68G mutant gene by phenosense assay; type: functional, organism-based; conditions: Human immunodeficiency virus 1, isolate 070; summary of the method: as §2
[4] = test system: Human immunodeficiency virus 1; test: Antiviral activity against HIV1 isolate 071 harboring reverse transcriptase 65R/S68N/184V mutant gene by phenosense assay; type: functional, organism-based; conditions: Human immunodeficiency virus 1, isolate 071; summary of the method: as §2
[5] = test system: Human immunodeficiency virus 1; test: Antiviral activity against HIV1 isolate 174 harboring reverse transcriptase M184V mutant gene obtained as site-directed mutant of NL4-3 by phenosense assay relative to wild type; type: functional; summary of the method: as §2
[6] = test system: Human immunodeficiency virus 1; test: Antiviral activity against HIV1 isolate 204 harboring reverse transcriptase M41L/L210W/T215Y/M184V mutant gene by phenosense assay relative to wild type; type: functional
Summary of the method: (§3)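 PhenoSense HIV recombinant virus assay: patient-derived HIV-1 with major NRTI resistance mutations tested against increasing drug concentrations to give inhibition curves. EC50 is the concentration giving 50% inhibition. Fold change is the test recombinant EC50 divided by the EC50 of a drug-sensitive wild-type reference virus. Panel of 30 NRTI-resistant isolates plus two wild-type viruses.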

[7] = test system: Human immunodeficiency virus 1; test: Antiviral activity against HIV1 isolate 180 harboring reverse transcriptase K65R mutant gene obtained as site-directed mutant of NL4-3 by phenosense assay relative to wild type; type: functional; summary of the method: as §2
[8] = test system: Human immunodeficiency virus 1; test: Antiviral activity against HIV1 isolate 215 harboring reverse transcriptase D67N/K70E mutant gene by phenosense assay; type: functional, organism-based; conditions: Human immunodeficiency virus 1, isolate 215; summary of the method: as §3
[9] = test system: Human immunodeficiency virus 1; test: Antiviral activity against HIV1 isolate 069 harboring reverse transcriptase D67E/T69SSG/V75M/M184V/L210W/T215Y mutant gene by phenosense assay relative to wild type; type: functional; summary of the method: as §2
[10] = test system: Human immunodeficiency virus 1; test: Antiviral activity against HIV1 isolate 204 harboring reverse transcriptase M41L/L210W/T215Y/M184V mutant gene by phenosense assay; type: functional, organism-based; conditions: Human immunodeficiency virus 1, isolate 204; summary of the method: as §3
[11] = test system: Human immunodeficiency virus 1; test: Antiviral activity against HIV1 isolate 185 harboring reverse transcriptase T215Y mutant gene by phenosense assay relative to wild type; type: functional; summary of the method: as §2
[12] = test system: Human immunodeficiency virus 1; test: Antiviral activity against HIV1 isolate 166 harboring reverse transcriptase L74V mutant gene obtained as site-directed mutant of NL4-3 by phenosense assay relative to wild type; type: functional; summary of the method: as §2
[13] = test system: Human immunodeficiency virus 1; test: Antiviral activity against HIV1 1617-1 harboring reverse transcriptase 69K/70G/75I/77L/116Y/151M/184V mutant gene infected in human PBMC by ELISA; type: functional, organism-based; conditions: Human immunodeficiency virus 1, 1617-1; summary of the method: as §1
[14] = test system: Human immunodeficiency virus 1; test: Antiviral activity against HIV1 isolate 058 harboring reverse transcriptase M41L/D67N/K70R/L210W/T215F/K219Q mutant gene by phenosense assay; type: functional, organism-based; conditions: Human immunodeficiency virus 1, isolate 058; summary of the method: as §2
[15] = test system: Human immunodeficiency virus 1; test: Antiviral activity against HIV1 7324-1 harboring reverse transcriptase 41L/67N/69N/70R/215F/219E mutant gene infected in human PBMC by ELISA; type: functional, organism-based; conditions: Human immunodeficiency virus 1, 7324-1; summary of the method: as §1
[16] = test system: Human immunodeficiency virus 1; test: Antiviral activity against HIV1 isolate 192 harboring reverse transcriptase M41L/T215Y mutant gene by phenosense assay relative to wild type; type: functional; summary of the method: as §2
[17] = test system: Human immunodeficiency virus 1; test: Antiviral activity against HIV1 8415-2 harboring reverse transcriptase 65R/184V mutant gene infected in human PBMC by ELISA; type: functional, organism-based; conditions: Human immunodeficiency virus 1, 8415-2; summary of the method: as §1
[18] = test system: Human immunodeficiency virus 1; test: Antiviral activity against HIV1 isolate 200 harboring reverse transcriptase M41L/L210W/T215Y mutant gene by phenosense assay relative to wild type; type: functional; summary of the method: as §2
[19] = test system: Human immunodeficiency virus 1; test: Antiviral activity against HIV1 isolate 070 harboring reverse transcriptase 65R/S68G mutant gene by phenosense assay relative to wild type; type: functional; summary of the method: as §2
[20] = test system: Human immunodeficiency virus 1; test: Antiviral activity against HIV1 isolate 203 harboring reverse transcriptase M41L/L210W/T215Y/M184V mutant gene by phenosense assay; type: functional, organism-based; conditions: Human immunodeficiency virus 1, isolate 203; summary of the method: as §3
[21] = test system: Human immunodeficiency virus 1; test: Antiviral activity against HIV1 isolate 201 harboring reverse transcriptase M41L/L210W/T215Y mutant gene by phenosense assay; type: functional, organism-based; conditions: Human immunodeficiency virus 1, isolate 201; summary of the method: as §2
[22] = test system: Human immunodeficiency virus 1; test: Antiviral activity against HIV1 isolate 058 harboring reverse transcriptase M41L/D67N/K70R/L210W/T215F/K219Q mutant gene by phenosense assay relative to wild type; type: functional; summary of the method: as §2
[23] = test system: Human immunodeficiency virus 1; test: Antiviral activity against HIV1 isolate 174 harboring reverse transcriptase M184V mutant gene obtained as site-directed mutant of NL4-3 by phenosense assay; type: functional, organism-based; conditions: Human immunodeficiency virus 1, isolate 174; summary of the method: as §2
[24] = test system: Human immunodeficiency virus 1; test: Antiviral activity against HIV1 isolate 206 harboring reverse transcriptase D67N/K70R mutant gene by phenosense assay; type: functional, organism-based; conditions: Human immunodeficiency virus 1, isolate 206; summary of the method: as §3
[25] = test system: Human immunodeficiency virus 1; test: Antiviral activity against HIV1 isolate 066 harboring reverse transcriptase 184V mutant gene by phenosense assay; type: functional, organism-based; conditions: Human immunodeficiency virus 1, isolate 066; summary of the method: as §2
[26] = test system: Human immunodeficiency virus 1; test: Antiviral activity against HIV1 52534-2 harboring reverse transcriptase 41L//74V/210W/215Y/184V/69SSS mutant gene infected in human PBMC by ELISA; type: functional, organism-based; conditions: Human immunodeficiency virus 1, 52534-2; summary of the method: as §1
[27] = test system: Human immunodeficiency virus 1; test: Antiviral activity against HIV1 isolate 162 harboring reverse transcriptase A62V/V75I/F77L/Y115F/F116Y/Q151M/M184V mutant gene by phenosense assay relative to wild type; type: functional; summary of the method: as §2
[28] = test system: Human immunodeficiency virus 1; test: Antiviral activity against HIV1 isolate 200 harboring reverse transcriptase M41L/L210W/T215Y mutant gene by phenosense assay; type: functional, organism-based; conditions: Human immunodeficiency virus 1, isolate 200; summary of the method: as §2
[29] = test system: Human immunodeficiency virus 1; test: Antiviral activity against HIV1 isolate 063 harboring reverse transcriptase M41L/D67N/K70R/M184V/L210W/T215Y/K219E mutant gene by phenosense assay; type: functional, organism-based; conditions: Human immunodeficiency virus 1, isolate 063; summary of the method: as §2
[30] = test system: Human immunodeficiency virus 1; test: Antiviral activity against HIV1 4755-5 harboring reverse transcriptase 41L/44D/67N/69D/118I/210W/215Y/184V mutant gene infected in human PBMC by ELISA; type: functional, organism-based; conditions: Human immunodeficiency virus 1, 4755-5; summary of the method: as §1
[31] = test system: Human immunodeficiency virus 1; test: Antiviral activity against HIV1 isolate 188 harboring reverse transcriptase T215Y/M184V mutant gene by phenosense assay; type: functional, organism-based; conditions: Human immunodeficiency virus 1, isolate 188; summary of the method: as §2
[32] = test system: Human immunodeficiency virus 1; test: Antiviral activity against HIV1 isolate 160 harboring reverse transcriptase S68G/V75(I/T)/F77L/Y115F/F116Y /Q151M mutant gene by phenosense assay; type: functional, organism-based; conditions: Human immunodeficiency virus 1, isolate 160; summary of the method: as §2

Compound: Cc1cn([C@H]2C[C@H](N=[N+]=[N-])[C@@H](CO)O2)c(=O)[nH]c1=O [ZIDOVUDINE]
- EC50 [1]: 3000 nM
- fold change (FC) [2]: 0.41
- EC50 [3]: 12 nM
- EC50 [4]: 11 nM
- fold change (FC) [5]: 0.34
- fold change (FC) [6]: 3.9
- fold change (FC) [7]: 0.51
- EC50 [8]: 6 nM
- fold change (FC) [9]: 320
- EC50 [10]: 110 nM
- fold change (FC) [11]: 38
- fold change (FC) [12]: 0.5
- EC50 [13]: > 340 nM
- EC50 [14]: 9600 nM
- EC50 [15]: 330 nM
- fold change (FC) [16]: 20
- EC50 [17]: 1.8 nM
- fold change (FC) [18]: 100
- fold change (FC) [19]: 0.44
- EC50 [20]: 87 nM
- EC50 [21]: 2700 nM
- fold change (FC) [22]: 350
- EC50 [23]: 9 nM
- EC50 [24]: 770 nM
- EC50 [25]: 17 nM
- EC50 [26]: 350 nM
- fold change (FC) [27]: 150
- EC50 [28]: 2700 nM
- EC50 [29]: 1600 nM
- EC50 [30]: 100 nM
- EC50 [31]: 71 nM
- EC50 [32]: 2500 nM
